pKi: −log10 of the molar value.
Columns and labels:
Liver [1] = assay: Drug uptake in ddY mouse liver at 370 kBq/100 ul, iv at 10 mins by gamma-counting analysis; format: ADME, organism-based; conditions: in vivo
Summary of the method: (§1)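 Normal male ddY mice (5 weeks, 20−22 g, n = 5) received 370 kBq of tracer in 100 μL saline with 5% EtOH via tail vein. Mice were sacrificed at set times after injection, and organs were excised, weighed and γ-counted against diluted injectate aliquots. Values are %ID per gram, except stomach and intestine as %ID per organ, given as mean ± SD of 5 mice.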

Blood [2] = assay: Drug uptake in ddY mouse blood at 370 kBq/100 ul, iv at 10 mins by gamma-counting analysis; format: ADME, organism-based; conditions: in vivo; summary of the method: as §1
Brain [3] = assay: Drug uptake in wild type C57BL6 mouse brain at 370 kBq/100 ul after 1 hr by thioflavinS-staining method; format: ADME, tissue-based
Summary of the method: (§2)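 Paraffin sections of brain were used: C57BL6 mice (wild-type, 12 months), human AD (person) and normal human. Sections were deparaffinized through xylene and graded ethanol, then equilibrated 30 min in PBS (0.2 M, pH 7.4). Incubated 1 h at room temperature with tracer, 370 kBq/100 μL, washed 1 min in 50% ethanol and rinsed with water. Imaging plate exposed overnight. Plaques confirmed by thioflavin-S or anti-Aβ1-42 monoclonal immunostaining.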

Stomach [4] = assay: Drug uptake in ddY mouse stomach assessed per organ at 370 kBq/100 ul, iv at 2 mins by gamma-counting analysis; format: ADME, organism-based; conditions: in vivo; summary of the method: as §1
Spleen [5] = assay: Drug uptake in ddY mouse spleen at 370 kBq/100 ul, iv at 2 mins by gamma-counting analysis; format: ADME, organism-based; conditions: in vivo; summary of the method: as §1
Blood [6] = assay: Drug uptake in ddY mouse blood at 370 kBq/100 ul, iv at 60 mins by gamma-counting analysis; format: ADME, organism-based; conditions: in vivo, 1 h; summary of the method: as §1
Spleen [7] = assay: Drug uptake in ddY mouse spleen at 370 kBq/100 ul, iv at 10 mins by gamma-counting analysis; format: ADME, organism-based; conditions: in vivo; summary of the method: as §1
Liver [8] = assay: Drug uptake in ddY mouse liver at 370 kBq/100 ul, iv at 2 mins by gamma-counting analysis; format: ADME, organism-based; conditions: in vivo; summary of the method: as §1
Kidney [9] = assay: Drug uptake in ddY mouse kidney at 370 kBq/100 ul, iv at 30 mins by gamma-counting analysis; format: ADME, organism-based; conditions: in vivo, 0.5 h; summary of the method: as §1
Brain [10] = assay: Drug uptake in ddY mouse brain at 370 kBq/100 ul, iv at 2 mins by gamma-counting analysis; format: ADME, organism-based; conditions: in vivo; summary of the method: as §1
Kidney [11] = assay: Drug uptake in ddY mouse kidney at 370 kBq/100 ul, iv at 2 mins by gamma-counting analysis; format: ADME, organism-based; conditions: in vivo; summary of the method: as §1
Heart [12] = assay: Drug uptake in ddY mouse heart at 370 kBq/100 ul, iv at 30 mins by gamma-counting analysis; format: ADME, organism-based; conditions: in vivo, 0.5 h; summary of the method: as §1
Lung [13] = assay: Drug uptake in ddY mouse lung at 370 kBq/100 ul, iv at 2 mins by gamma-counting analysis; format: ADME, organism-based; conditions: in vivo; summary of the method: as §1
Intestine [14] = assay: Drug uptake in ddY mouse intestine at 370 kBq/100 ul, iv at 30 mins by gamma-counting analysis; format: ADME, organism-based; conditions: in vivo, 0.5 h; summary of the method: as §1
Heart [15] = assay: Drug uptake in ddY mouse heart at 370 kBq/100 ul, iv at 2 mins by gamma-counting analysis; format: ADME, organism-based; conditions: in vivo; summary of the method: as §1
Bone [16] = assay: Drug uptake in ddY mouse bone at 370 kBq/100 ul, iv at 60 mins by gamma-counting analysis; format: ADME, organism-based, Bone element; conditions: in vivo, 1 h; summary of the method: as §1
Brain [17] = assay: Drug uptake in wild type C57BL6 mouse brain at 370 kBq/100 ul after 1 hr by autoradiographic analysis; format: ADME, tissue-based; conditions: in vitro; summary of the method: as §2
Brain [18] = assay: Drug uptake in ddY mouse brain at 370 kBq/100 ul, iv at 30 mins by gamma-counting analysis; format: ADME, organism-based; conditions: in vivo, 0.5 h; summary of the method: as §1
Stomach [19] = assay: Drug uptake in ddY mouse stomach assessed per organ at 370 kBq/100 ul, iv at 30 mins by gamma-counting analysis; format: ADME, organism-based; conditions: in vivo, 0.5 h
Summary of the method: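 Male ddY mice (5 weeks, 20−22 g, n = 5) received tracer in saline with 5% EtOH, 370 kBq/100 μL, by tail vein. Killed at set times after dosing. Stomach removed, weighed and γ-counted against diluted aliquots of the injected dose. Reported as % injected dose per organ, mean ± SD of 5 mice.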

[20] = n-Octanol-PBS buffer partition coefficient, log D of the compound at 370 kBq after 3 mins at pH 7.4; format: physicochemical
Summary of the method: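 For log D, tubes containing n-octanol and PBS were vortexed 3 min at room temperature and centrifuged 5 min at 3000 rpm. Weighed samples of the octanol (100 μL) and buffer (500 μL) layers were counted. Log D is the log of the ratio of counts per gram, octanol to PBS.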

Heart [21] = assay: Drug uptake in ddY mouse heart at 370 kBq/100 ul, iv at 60 mins by gamma-counting analysis; format: ADME, organism-based; conditions: in vivo, 1 h; summary of the method: as §1
Lung [22] = assay: Drug uptake in ddY mouse lung at 370 kBq/100 ul, iv at 60 mins by gamma-counting analysis; format: ADME, organism-based; conditions: in vivo, 1 h; summary of the method: as §1
Kidney [23] = assay: Drug uptake in ddY mouse kidney at 370 kBq/100 ul, iv at 10 mins by gamma-counting analysis; format: ADME, organism-based; conditions: in vivo; summary of the method: as §1
Kidney [24] = assay: Drug uptake in ddY mouse kidney at 370 kBq/100 ul, iv at 60 mins by gamma-counting analysis; format: ADME, organism-based; conditions: in vivo, 1 h; summary of the method: as §1
Bone [25] = assay: Drug uptake in ddY mouse bone at 370 kBq/100 ul, iv at 10 mins by gamma-counting analysis; format: ADME, organism-based, Bone element; conditions: in vivo; summary of the method: as §1
Intestine [26] = assay: Drug uptake in ddY mouse intestine at 370 kBq/100 ul, iv at 10 mins by gamma-counting analysis; format: ADME, organism-based; conditions: in vivo; summary of the method: as §1
Brain [27] = assay: Ratio of drug uptake in brain at 2 mins to drug uptake in brain at 60 mins in ddY mouse at 370 kBq/100 ul, iv; format: ADME, organism-based; conditions: in vivo
Summary of the method: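 Tail-vein injection of 370 kBq/100 μL (saline, 5% EtOH) into male ddY mice (5 weeks, 20−22 g, n = 5). Brain excised at 2 and 60 min, weighed and γ-counted against diluted injectate. Uptake is %ID/g, and the ratio is brain at 2 min divided by brain at 60 min.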

Lung [28] = assay: Drug uptake in ddY mouse lung at 370 kBq/100 ul, iv at 30 mins by gamma-counting analysis; format: ADME, organism-based; conditions: in vivo, 0.5 h; summary of the method: as §1
Bone [29] = assay: Drug uptake in ddY mouse bone at 370 kBq/100 ul, iv at 30 mins by gamma-counting analysis; format: ADME, organism-based, Bone element; conditions: in vivo, 0.5 h; summary of the method: as §1
Intestine [30] = assay: Drug uptake in ddY mouse intestine at 370 kBq/100 ul, iv at 2 mins by gamma-counting analysis; format: ADME, organism-based; conditions: in vivo; summary of the method: as §1
[31] = Displacement of [125I]IMPY from amyloid beta (1 to 42) fibrils after 2 hrs by gamma-counting analysis
Summary of the method: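 Competition binding with aggregated Aβ1-42 fibrils (60 nM final) and [125I]IMPY. Inhibitors were tested at 10⁻⁵–10⁻¹⁰ M (in ethanol) in 0.2 M PBS, pH 7.4, 1 mL, for 2 h at 37 °C with shaking. Nonspecific binding was defined with 1 μM IMPY. Bound ligand was collected by GF/B filtration and γ-counted. Ki was derived from IC50 via Cheng–Prusoff.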

Brain [32] = assay: Drug uptake in ddY mouse brain at 370 kBq/100 ul, iv at 60 mins by gamma-counting analysis; format: ADME, organism-based; conditions: in vivo, 1 h; summary of the method: as §1
Intestine [33] = assay: Drug uptake in ddY mouse intestine at 370 kBq/100 ul, iv at 60 mins by gamma-counting analysis; format: ADME, organism-based; conditions: in vivo, 1 h; summary of the method: as §1
Blood [34] = assay: Drug uptake in ddY mouse blood at 370 kBq/100 ul, iv at 30 mins by gamma-counting analysis; format: ADME, organism-based; conditions: in vivo, 0.5 h; summary of the method: as §1

CN(C)c1ccc(-c2nc3cc(OCCOCCOCC[18F])ccc3o2)cc1
Drug uptake (Liver [1]): 11.36 % ID/g
Drug uptake (Blood [2]): 2.26 % ID/g
Drug uptake (Brain [3]): Not Active
Drug uptake (Stomach [4]): 1.1 %ID
Drug uptake (Spleen [5]): 3.6 % ID/g
Drug uptake (Blood [6]): 3.33 % ID/g
Drug uptake (Spleen [7]): 2.88 % ID/g
Drug uptake (Liver [8]): 13.04 % ID/g
Drug uptake (Kidney [9]): 4.08 % ID/g
Drug uptake (Brain [10]): 5.29 % ID/g
Drug uptake (Kidney [11]): 8.71 % ID/g
Drug uptake (Heart [12]): 3.14 % ID/g
Drug uptake (Lung [13]): 5.18 % ID/g
Drug uptake (Intestine [14]): 22.59 % ID/g
Drug uptake (Heart [15]): 5.55 % ID/g
Drug uptake (Bone [16]): 3.45 % ID/g
Drug uptake (Brain [17]): Not Active
Drug uptake (Brain [18]): 2.5 % ID/g
Drug uptake (Stomach [19]): 1.51 %ID
logD at 0.05 h [20]: 3.45
Drug uptake (Heart [21]): 3.13 % ID/g
Drug uptake (Lung [22]): 3.22 % ID/g
Drug uptake (Kidney [23]): 5.18 % ID/g
Drug uptake (Kidney [24]): 3.68 % ID/g
Drug uptake (Bone [25]): 1.07 % ID/g
Drug uptake (Intestine [26]): 15.7 % ID/g
Ratio (Brain [27]): 2.5
Drug uptake (Lung [28]): 3.28 % ID/g
Drug uptake (Bone [29]): 1.96 % ID/g
Drug uptake (Intestine [30]): 4.8 % ID/g
pKi [31]: 8.41
Drug uptake (Brain [32]): 2.12 % ID/g
Drug uptake (Intestine [33]): 15.82 % ID/g
Drug uptake (Blood [34]): 2.84 % ID/g

CNc1ccc(-c2nc3cc(OCCOCCOCC[18F])ccc3o2)cc1
Drug uptake (Liver [1]): 23.15 % ID/g
Drug uptake (Blood [2]): 3.46 % ID/g
Drug uptake (Brain [3]): Not Active
Drug uptake (Stomach [4]): 1.59 %ID
Drug uptake (Spleen [5]): 3.9 % ID/g
Drug uptake (Blood [6]): 4.87 % ID/g
Drug uptake (Spleen [7]): 4.22 % ID/g
Drug uptake (Liver [8]): 20.28 % ID/g
Drug uptake (Kidney [9]): 6.84 % ID/g
Drug uptake (Brain [10]): 8.12 % ID/g
Drug uptake (Kidney [11]): 12.88 % ID/g
Drug uptake (Heart [12]): 4.84 % ID/g
Drug uptake (Lung [13]): 8.18 % ID/g
Drug uptake (Intestine [14]): 23.92 % ID/g
Drug uptake (Heart [15]): 8.57 % ID/g
Drug uptake (Bone [16]): 5.78 % ID/g
Drug uptake (Brain [17]): Not Active
Drug uptake (Brain [18]): 4.07 % ID/g
Drug uptake (Stomach [19]): 1.85 %ID
logD at 0.05 h [20]: 3.09
Drug uptake (Heart [21]): 4.32 % ID/g
Drug uptake (Lung [22]): 5.22 % ID/g
Drug uptake (Kidney [23]): 8.45 % ID/g
Drug uptake (Kidney [24]): 5.4 % ID/g
Drug uptake (Bone [25]): 2.32 % ID/g
Drug uptake (Intestine [26]): 25 % ID/g
Ratio (Brain [27]): 2.67
Drug uptake (Lung [28]): 5.3 % ID/g
Drug uptake (Bone [29]): 3.74 % ID/g
Drug uptake (Intestine [30]): 11.33 % ID/g
pKi [31]: 8.03
Drug uptake (Brain [32]): 3.04 % ID/g
Drug uptake (Intestine [33]): 23.91 % ID/g
Drug uptake (Blood [34]): 4.67 % ID/g
